We go through nine compounds from EPA's CvTdb concentration-time database.

In series [1] the test system is Rat. Kind of series: concentration in plasma after dosing. Particulars: 0.5 h; dosed: Wyeth-14643; 1.0 mg/kg; oral; Male; Sprague-Dawley.
Series [2] deals with Rat. Kind of series: concentration in plasma after dosing. The following applies: 1 h; dosed: Wyeth-14643; 2.0 mg/kg; iv; Male; Sprague-Dawley.
Series [3] concerns Rat. Kind of series: concentration in plasma after dosing. Particulars: 5 h; dosed: Wyeth-14643; 1.0 mg/kg; oral; Male; Sprague-Dawley.
Series [4] relates to Rat. Kind of series: concentration in plasma after dosing. The following applies: dosed: Wyeth-14643, 2.0 mg/kg, iv, Male, Sprague-Dawley.
In series [5] the test system is Rat. Kind of series: concentration in liver after dosing. The following applies: 1 h; dosed: Bis 2-Chloroethoxy Methane; 20 mg/kg; iv; Male; F344.
The test system of series [6] is Rat. Kind of series: concentration in plasma after dosing. Particulars: 3 h; dosed: Bis 2-Chloroethoxy Methane; 40 mg/kg; iv; Male; Harlan Sprague Dawley.
In series [7] the test system is Rat. Description: concentration in plasma after dosing. Particulars: dosed: Bis 2-Chloroethoxy Methane, 40 mg/kg, iv, Male, Harlan Sprague Dawley.
Series [8] concerns Rat. Kind of series: concentration in heart after dosing. The following applies: 40 min; dosed: Bis 2-Chloroethoxy Methane; 20 mg/kg; iv; Male; F344.
Series [9] relates to Rat. Kind of series: concentration in thymus after dosing. Particulars: 6 h; dosed: Bis 2-Chloroethoxy Methane; 20 mg/kg; iv; Female; F344.
The test system of series [10] is Rat. Kind of series: concentration in liver after dosing. Particulars: 3 h; dosed: Bis 2-Chloroethoxy Methane; 20 mg/kg; iv; Male; F344.
Series [11] has as its system Rat. Description: concentration in liver after dosing. Particulars: 40 min; dosed: Bis 2-Chloroethoxy Methane; 20 mg/kg; iv; Male; F344.
For series [12], the system named is Rat. Description: concentration in thymus after dosing. Particulars: 3 h; dosed: Bis 2-Chloroethoxy Methane; 20 mg/kg; iv; Male; F344.
In series [13] the test system is Rat. Description: concentration in liver after dosing. The following applies: 12 h; dosed: Fluorotelomer alcohol 8+2; 80 mg/kg; oral; Female; Harlan Sprague Dawley.
Series [14] deals with Rat. Description: concentration in plasma after dosing. Particulars: dosed: Fluorotelomer alcohol 8+2, 12 mg/kg, iv, Male, F344.
The test system of series [15] is Rat. Kind of series: concentration in plasma after dosing. Particulars: 2 h; dosed: Di-n-butyl phthalate; 100 mg/kg; oral; Male; Sprague-Dawley.
Series [16] relates to Rat. Kind of series: concentration in plasma after dosing. The following applies: 10 min; dosed: Di-n-butyl phthalate; 50 mg/kg; oral; Male; Sprague-Dawley.
For series [17], the system named is Rat. Kind of series: concentration in plasma after dosing. The following applies: 10 h; dosed: Di-n-butyl phthalate; 100 mg/kg; oral; Male; Sprague-Dawley.
For series [18], the system named is Rat. Kind of series: concentration in plasma after dosing. The following applies: 2 h; dosed: Di-n-butyl phthalate; 50 mg/kg; oral; Male; Sprague-Dawley.
For series [19], the system named is Rat. Description: concentration in plasma after dosing. Particulars: dosed: Perfluorodecanoic acid, 2 mg/kg, iv, Male, F344.
Series [20] deals with Rat. Kind of series: concentration in plasma after dosing. Particulars: dosed: Perfluorodecanoic acid, 2 mg/kg, iv, Male, F344. This is another data set of the same source.
The test system of series [21] is Rat. Kind of series: concentration in plasma after dosing. Particulars: 12 h; dosed: Primidone; 30 mg/kg; oral; Female; F344.
For series [22], the system named is Rat. Kind of series: concentration in plasma after dosing. Particulars: 0.5 h; dosed: Primidone; 80 mg/kg; oral; Female; Harlan Sprague-Dawley.
Series [23] has as its system Rat. Kind of series: concentration in plasma after dosing. Particulars: 3 h; dosed: Primidone; 30 mg/kg; oral; Female; F344.
Series [24] has as its system Rat. Description: concentration in plasma after dosing. The following applies: 0.25 h; dosed: Primidone; 30 mg/kg; oral; Male; F344.
Series [25] deals with Rat. Kind of series: concentration in heart after dosing. The following applies: 10 min; dosed: Thiodiglycolic Acid; 20 mg/kg; iv; Female; Harlan Sprague Dawley.
Series [26] concerns Rat. Description: concentration in liver after dosing. The following applies: 2 h; dosed: Thiodiglycolic Acid; 20 mg/kg; iv; Female; Harlan Sprague Dawley.
Series [27] deals with Rat. Kind of series: concentration in heart after dosing. The following applies: 6.667 h; dosed: Thiodiglycolic Acid; 20 mg/kg; iv; Female; Harlan Sprague Dawley.
The test system of series [28] is Rat. Description: concentration in liver after dosing. The following applies: 4 h; dosed: Thiodiglycolic Acid; 20 mg/kg; iv; Male; Harlan Sprague Dawley.
Series [29] relates to Rat. Description: concentration in heart after dosing. Particulars: 4 h; dosed: Thiodiglycolic Acid; 20 mg/kg; iv; Male; Harlan Sprague Dawley.
The test system of series [30] is Rat. Description: concentration in liver after dosing. The following applies: 2 h; dosed: Thiodiglycolic Acid; 20 mg/kg; iv; Female; Harlan Sprague Dawley. This is another data set of the same source.
The test system of series [31] is Rat. Kind of series: concentration in thymus after dosing. The following applies: 5.333 h; dosed: Thiodiglycolic Acid; 20 mg/kg; iv; Female; Harlan Sprague Dawley.
Series [32] relates to Rat. Kind of series: concentration in liver after dosing. Particulars: 6.667 h; dosed: Thiodiglycolic Acid; 20 mg/kg; iv; Female; Harlan Sprague Dawley.
The subject of series [33] is Rat. Kind of series: concentration in heart after dosing. Particulars: 40 min; dosed: Thiodiglycolic Acid; 20 mg/kg; iv; Female; Harlan Sprague Dawley.
In series [34] the test system is Rat. Description: concentration in thymus after dosing. The following applies: 5.333 h; dosed: Thiodiglycolic Acid; 20 mg/kg; iv; Female; Harlan Sprague Dawley. The source holds these as a separate data set.
Series [35] has as its system Rat. Kind of series: concentration in thymus after dosing. The following applies: 10 h; dosed: Thiodiglycolic Acid; 20 mg/kg; iv; Female; Harlan Sprague Dawley.
In series [36] the test system is Rat. Description: concentration in plasma after dosing. Particulars: dosed: dichloroacetic acid, 10 mg/kg, oral, Male, Harlan Sprague Dawley.
In the next series the test system is human. Kind of series: concentration in blood after dosing. The following applies: dosed: trichloroethylene, 100 ppm, inhalation, duration: 6 hr, person. The method in brief: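 Concentration-versus-time or amount-versus-time points were compiled from published in vivo toxicokinetic studies and from two structured collections. The studies were found by PubMed searching, classifier screening and manual review. Points were mostly digitised from plot screenshots with WebPlotDigitizer, otherwise copied from tables, and kept in the reported units. Dose, route, subject details and medium were curated by hand from each paper, and sampling and analytical methods follow each source and were often unreported.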

In the case of `Cc1cccc(Nc2cc(Cl)nc(SCC(=O)O)n2)c1C`, the concentration in plasma is 1210 ng/mL in the series on Rat [1]; 2380 ng/mL in the series with Rat [2]; 118 ng/mL in the series on Rat [3]; 5200 ng/mL in the series with Rat [4] (0.5 h); 338 ng/mL with Rat [4] (3 h).

In the case of `ClCCOCOCCCl` [Bis 2-Chloroethoxy Methane], the concentration in liver in the series with Rat [5] is 2410 ng/g; in the series on Rat [10], 104 ng/g; with Rat [11] it was 4070 ng/g. Besides, the results for the concentration in plasma in the series on Rat [6], with Rat [7] (10 min) and with Rat [7] (5.333 h) were 362 ng/mL, 22300 ng/mL and 72.8 ng/mL, respectively. Also, the concentration in heart in the series with Rat [8] stood at 7270 ng/g. In addition, the results for the concentration in thymus in the series on Rat [9] and in the series with Rat [12] were 61.4 ng/g and 134 ng/g, respectively.

In the series with Rat [13], `OCCC(F)(F)C(F)(F)C(F)(F)C(F)(F)C(F)(F)C(F)(F)C(F)(F)C(F)(F)F` [Fluorotelomer alcohol 8+2] yielded a concentration in liver of 434 ng/g. Besides, the concentration in plasma worked out at 818 ng/mL with Rat [14] (0.75 h) and 14.2 ng/mL in the series with Rat [14] (12 h).

As for `CCCCOC(=O)c1ccccc1C(=O)O` [Mono-n-butyl phthalate], the concentration in plasma amounted to 1290 ng/mL with Rat [15], 26100 ng/mL with Rat [16], 1170 ng/mL in the series on Rat [17] and 809 ng/mL with Rat [18].

On to `O=C(O)C(F)(F)C(F)(F)C(F)(F)C(F)(F)C(F)(F)C(F)(F)C(F)(F)C(F)(F)C(F)(F)F` [Perfluorodecanoic acid], for which the concentration in plasma in the series with Rat [19] (12 h) is 4320 ng/mL; in the series with Rat [19] (1200 h), 1720 ng/mL; in the series with Rat [20] (12 h) it was 6270 ng/mL; in the series with Rat [20] (1200 h), 874 ng/mL.

In the case of `CCC1(c2ccccc2)C(=O)NC(=O)NC1=O` [Phenobarbital], the concentration in plasma in the series on Rat [21] worked out at 930 ng/mL; in the series on Rat [22], 1480 ng/mL; with Rat [23], 640 ng/mL; with Rat [24], 340 ng/mL.

In the case of `O=C(O)CSCC(=O)O` [Thiodiglycolic Acid], the concentration in heart in the series with Rat [25] came to 9540 ng/g; with Rat [27] it was 246 ng/g; with Rat [29] it was 527 ng/g; in the series with Rat [33], 3040 ng/g. In addition, the concentration in liver worked out at 39600 ng/g with Rat [26], 70900 ng/g with Rat [28], 25500 ng/g in the series on Rat [30] and 2190 ng/g in the series on Rat [32]. In addition, the figures for the concentration in thymus in the series on Rat [31], in the series on Rat [34] and in the series on Rat [35] were 372 ng/g, 547 ng/g and 254 ng/g, respectively.

As for `O=C(O)C(Cl)Cl` [dichloroacetic acid], the concentration in plasma was found to be 621 ng/mL in the series on Rat [36] (5 min) and 137 ng/mL with Rat [36] (40 min).

Regarding `O=C(O)C(Cl)(Cl)Cl` [trichloroacetic acid], the concentration in blood in the series with human (0 h) turned out to be 11900 ng/mL; with human (18 h), 32600 ng/mL; in the series with human (24 h) it was 50300 ng/mL; in the series on human (42 h), 32200 ng/mL; in the series on human (48 h), 51100 ng/mL; in the series on human (66 h), 51000 ng/mL. Further, the concentration in blood was 55100 ng/mL with human (72 h), 49000 ng/mL in the series with human (90 h), 64900 ng/mL with human (96 h) and 28900 ng/mL with human (160 h).
